Bioassay records deposited in PubChem BioAssay by several laboratories.
Only some compounds are listed: those with a hit (about 1.3% of all), similar ones and a draw of the others.
HNF4A DNA FP: change in binding of human HNF4A to DNA, primary screen, biochemical, fluorescence polarization, FITC-DNA; Hepatocyte nuclear factor 4-alpha (Homo sapiens), P41235; 1 h; activity change, % at 10 µM; 0.3% of 360,000 active; in the data active = activity change above about 30%, passing the limit was not always enough
TPT1 inh: Candida albicans TPT1 enzyme inhibitors, primary screen, biochemical, fluorescence polarization | 0.81% of 300,000 active | inhibition, % at 5 µM | tRNA 2'-phosphotransferase TPT1 (Candida albicans SC5314) | AID 1962, 2009 | recombinant caTPT1, FP RNA substrate dephosphorylation;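 active = inhibition above the mean of all tested compounds plus 3 SD, set per screening campaign, cut at about 24% in these data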;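 note: plate controls were DMSO alone for no effect and ferristatin control at 100 nM for full effect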
aDG glyco act: activators of alpha-DG glycosylation, primary screen, uHTS, Pro5-aDG cells, AlphaScreen; alpha-DG glycosylation AlphaScreen (IIH6); 0% Pro5, 100% B10-LARGE cell signal; activation, % at 10 µM; 0.22% of 360,000 active; AID 624168, 2012;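 active = activation of at least 8% versus controls, or a plate z-score of at least 8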;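 note: Pro5 are CHO cells carrying HIG-tagged alpha-DG that lacks glycosylation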
Xi reactivation: activators of inactive X chromosome reactivation, primary screen, imaging, XiGFP fibroblasts, GFP high-content imaging, set 2; XiGFP mouse fibroblasts, % GFP-positive cells imaging, 3 d; cells co-treated with 5-aza-dC sensitizer; scaled so ellipticine positive control = 100%; activation, % at 7.58 µM; 0.055% of 360,000 active;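 active = mean normalized replicate activation at least 10% and every replicate at or above 10%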;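 note: 0% = median of on-plate neutral control wells and 100% = ellipticine 6 µM median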
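System: 68-5-11 XiGFP fibroblast line; Timing: 3 days compound exposure; Compound dosing: one concentration, pinned; Benchmarks: positive control ellipticine, 6 µM final; Buffer or medium: DMEM containing 5-aza-dC.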
CSN deneddyl inh: inhibitors of CSN-mediated cullin deneddylation, primary screen, biochemical, fluorescence polarization, uHTS | COP9 signalosome complex subunit 5 (Homo sapiens), Q92905 | Purified CSN, SCF-Nedd8-OG deneddylation | inhibition, % at 12.5 µM | 0.38% of 360,000 active | AID 651999, 2013;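 active = pattern-corrected inhibition above about 35%, with an unprinted fluorescence ratio check between 0.5 and 1.5, limit read from the data, passing the limit was not always enough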;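 note: 0% = enzyme with substrate and 100% = substrate without enzyme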
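Assay system: Purified human Csn5 enzyme expressed in HEK293T cells | Amount: Enzyme 0.24 nM | Measured by: Fluorescence polarization readout | Medium: Tris/NaCl/DTT buffer, pH 7.5 | Compound dosing: One concentration, 12.5 µM, 0.25% DMSO | Times: 90 min incubation of compound, enzyme and substrate at room temperature | Control set: no-enzyme wells high, enzyme-with-substrate wells low | Read-out: % inhibition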
Rpn11 inh: Rpn11 (PSMD14) deubiquitinase inhibitors, primary screen, biochemical, fluorescence polarization, uHTS; 26S proteasome non-ATPase regulatory subunit 14 (Homo sapiens), O00487; human 26S proteasome, Ub4-pepOG fluorescence polarization; 20S core pre-blocked with epoxomicin; AID 588493, 2011; inhibition, % at 20 µM; 0.59% of 360,000 active;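 active = inhibition at 20 µM, scaled to each plate's controls, above about 33%, limit read from the data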
Target sequence (O00487 whole entry, looked up): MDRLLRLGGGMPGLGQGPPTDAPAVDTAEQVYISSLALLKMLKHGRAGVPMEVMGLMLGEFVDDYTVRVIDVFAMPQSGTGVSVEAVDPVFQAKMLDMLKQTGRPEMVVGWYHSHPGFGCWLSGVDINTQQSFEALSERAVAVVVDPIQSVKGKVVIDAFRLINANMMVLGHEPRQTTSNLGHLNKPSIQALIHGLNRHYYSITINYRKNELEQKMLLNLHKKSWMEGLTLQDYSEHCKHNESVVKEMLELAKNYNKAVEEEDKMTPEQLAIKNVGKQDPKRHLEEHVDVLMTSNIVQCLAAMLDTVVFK
caTPT1 confirm: Candida albicans TPT1 inhibitors, confirmation, biochemical, fluorescence polarization, triplicate. shares compounds with TPT1 inh. recombinant caTPT1, RNase T1 coupled. inhibition, % at 5 µM. AID 2149, 2009. 74% of 2,400 active;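 active = inhibition above the primary screen limit, the mean inhibition of all tested compounds plus 3 SD, cut at about 25% in these data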
RNase T1 counter: RNase T1 inhibitors, counter-screen for TPT1 inhibitor project, biochemical, fluorescence polarization; shares compounds with TPT1 inh; RNase T1 cleavage, 1536-well; inhibition, % at 5 µM; 83% of 2,400 active; AID 2153, 2009;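 active = inhibition above the solvent-only control well mean plus 3 SD, limit set per screening run, cut at about 23% in these data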;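 note: plate controls were DMSO wells with enzyme for no effect and wells without RNase T1 for full effect; inhibitors block cleavage so intact labeled substrate keeps polarization high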
Target sequence (P00651 whole entry, looked up): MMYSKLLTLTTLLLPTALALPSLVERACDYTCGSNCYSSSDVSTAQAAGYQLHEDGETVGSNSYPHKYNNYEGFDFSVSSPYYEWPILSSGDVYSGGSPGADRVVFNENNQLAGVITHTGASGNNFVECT
An asterisk follows results filed as active; u = inconclusive; x = no result given.

SMILES	HNF4A DNA FP	TPT1 inh	aDG glyco act	Xi reactivation	CSN deneddyl inh	Rpn11 inh	caTPT1 confirm	RNase T1 counter
CC(=O)N(C)C[C@H]1Oc2ccccc2C(=O)N(C)C[C@@H]1C	x	x	x	0	x	x	x	x
Cc1noc(C)c1S(=O)(=O)Nc1ccc2c(c1)C(=O)N([C@@H](C)CO)C[C@@H](C)[C@@H](CN(C)C)OCCCC[C@@H](C)O2	x	x	x	0	x	x	x	x
CCC(=O)N1CC(=O)N2[C@H](C1)[C@@H](c1ccc(C#Cc3cccc(OC)c3)cc1)[C@@H]2CO	x	x	x	0	x	x	x	x
CC(=O)Nc1ccc(S(=O)(=O)Nc2nc3ccccc3nc2Nc2cccc(O)c2)cc1	-1	3	0	2	2	0	x	x
CCNC(=O)[C@@H]1[C@@H](CO)[C@@H]2Cn3c(ccc(-c4ccccc4)c3=O)[C@@H]2N1Cc1ccc2c(c1)OCO2	x	x	x	0	x	x	x	x
Cc1ccccc1-n1c(O)c(/C=C/C=Nc2ccccc2)c(=O)[nH]c1=O	171	154*	0	0	31	x	168*	157*
CCC(=O)N1C[C@@H](C)[C@H](OC)CN(C)C(=O)c2ccc(NC(=O)c3cc(C)on3)cc2OC[C@@H]1C	x	x	x	0	x	x	x	x
O=C1CSC(=S)N1N=Cc1c(F)cccc1Cl	4	x	0	0	5	12	x	x
C[C@H](CO)N1C[C@H](C)[C@@H](CN(C)C(=O)Nc2ccc3c(c2)OCO3)Oc2ccc(NS(=O)(=O)c3cccs3)cc2CC1=O	x	x	x	0	x	x	x	x
Cc1cccc(N=Cc2[nH]c3ccc(Br)c(Cl)c3c2O)c1	54	112*	6	0	-3	11	73*	77*
CCCC#Cc1cnc2c(c1)C(=O)N([C@@H](C)CO)C[C@@H](C)[C@@H](CN(C)C(=O)c1cccnc1)O2	x	x	x	-1	x	x	x	x
CC(C(=O)O)N1C(=O)/C(=C/C=C/c2ccco2)SC1=S (stereo unspecified)	-47	61*	0	x	49	x	34*	45*
N#Cc1c(SCC(=O)Nc2ccc(C(F)(F)F)cc2)sc2c(O)cc(=O)[nH]c12	0	4	0	2	1	9	x	x
COCC(=O)Nc1ccc2c(c1)OC[C@H](C)N(Cc1cccnc1)C[C@H](C)[C@H](OC)CN(C)C2=O	x	x	x	0	x	x	x	x
COc1ccc(N2C(=O)CSC2c2ccc3c(c2)OCO3)c(OC)c1 (stereo unspecified)	-3	40*	0	x	4	1	5	8
C[C@@H]1CN([C@@H](C)CO)S(=O)(=O)c2ccc(-c3cccc(C(=O)N(C)C)c3)cc2O[C@@H]1CN(C)C(=O)Cc1ccccn1	x	x	x	0	x	x	x	x
CCCN1CCN(C(=O)C2CCN(c3nnc(C)c4c(C)n(-c5ccc(C)cc5)nc34)CC2)CC1	34	28*	1	u	27	x	36*	48*
O=C(O)Cc1sc(NCCc2ccccc2)nc1-c1ccc(F)cc1	6	27*	0	0	32	14	2	8
CN1/C(=C\C=C(/C#N)C(=O)Nc2ccccc2F)C(C)(C)c2ccccc21	102	123*	0	0	123	x	95*	93*
COc1ccc(C2C(C#N)=C(N)N(c3sc4c(c3C#N)CCCC4)C3=C2C(=O)CC(C)(C)C3)cc1OC (stereo unspecified)	2	28*	0	x	21	30	14	17
